The full list was thinned out, with hits kept by preference.
UPR XBP1 act = activators of adaptive arm of unfolded protein response (XBP1); CHO-XBP1 luciferase reporter, IRE1-XBP1 UPR activation, luminescence; percent of tunicamycin response, DMSO as zero; activation, % at 20 µM; 330,000 compounds, 0.33% hits;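 active = versus positive control, 20 µM dose yields 30% or more activation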
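Material – CHO cell line with stable XBP1 luciferase reporter · Buffer or medium – F12 plus 10% FBS · Compound – single point, 20 µM final compound, 1% DMSO · Schedule – 16-18 h cell attachment at 37 °C, then 6 h compound exposure · Signal – Steady-Glo luminescence read · Benchmarks – high control tunicamycin 10 µg/mL final, low control DMSO vehicle only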
Dynein transport = blocks dynein driven cargo transport along microtubules. 3617.4 mouse cells, GR-EGFP nuclear translocation imaging; test concentration mostly 20 µM; stimulated with dexamethasone, 1 µM; active compounds read low. z-score, hits read low. 220,000 compounds, 0.47% hits. AID 1381;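 active = plate z-score of nuclear minus cytoplasmic receptor signal below a set negative limit, without overly bright fluorescence or cell loss, cut at about -3.5 in these data, passing the limit was not always enough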;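 also: z-score of nuclear minus cytoplasmic ring GR-EGFP intensity difference per well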
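Also added – dexamethasone, 1.0 µM final · Buffer or medium – tet-free, stripped-serum medium · Schedule – induction 48 h, compound 1 h, agonist 30 min · Detection – formaldehyde fixation, Hoechst nuclear stain, 10x automated fluorescence imaging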
CHOP inh = CHOP inhibition in unfolded protein response. CHO-K1 CHOP-promoter luciferase, tunicamycin-induced, 15-18 h. inhibition, % at 10 µM. 220,000 compounds, 3.8% hits;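 active = compounds that reduced the stress-induced luciferase reporter signal by more than about 70% of percent inhibition, limit read from the data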
T cruzi repl = T. cruzi replication inhibition. AID 1885. inhibition, % (test concentration not listed). T. cruzi beta-gal in NIH3T3, luminescence, 90 h. 300,000 compounds, 1.4% hits;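 active = mean inhibition across valid replicates above about 55%, limit read from the data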;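 also: signal also drops with host cell toxicity which is not excluded here; higher percent means less beta-gal luminescence so fewer parasites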
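Read-out: Parasite load inhibition, % | Test system: Mouse NIH/3T3 fibroblasts infected with β-gal-expressing T. cruzi Tulahuen C4 | Amount: 5,000 cells/well | Medium: DMEM, 2% fetal bovine serum | Signal: GalScreen β-gal luminescence, detergent lysis, 60 min | Timing: 3 h attach, ≥90 h co-culture | Also added: Tulahuen C4 trypomastigotes, 5000/well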
UPR CHOP act = activators of apoptotic arm of unfolded protein response (CHOP). activation, % at 10 µM. 330,000 compounds, 0.34% hits. AID 449763. CHO-CHOP luciferase reporter, UPR activation, luminescence; percent of tunicamycin response over DMSO baseline;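 active = at 10 µM dose, activation of 40% or more, normalized to positive control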
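Assay system: CHO-CHOP cells, stable luciferase reporter of PERK-eIF2a-CHOP signalling / Buffer or medium: F12 plus 10% serum / Compound dosing: one dose, 10 µM in 0.5% DMSO / Times: 6 h compound treatment, 37 °C / Technique: luciferase luminescence / Read-out: % reporter activation, DMSO baseline versus tunicamycin full activation / Benchmarks: tunicamycin and DMSO controls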
L major viab = Leishmania major promastigote growth inhibition. inhibition, % at 10 µM. Leishmania major promastigotes, resazurin fluorescence viability. AID 1063. 200,000 compounds, 9% hits; in the data active = inhibition above about 50%;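 also: promastigotes grown with compound for 44 hours at 28 °C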
Numbers stand for hits; 0 = inactive; - = no result shown.

SMILES	UPR XBP1 act	Dynein transport	CHOP inh	T cruzi repl	UPR CHOP act	L major viab
O=C(CN1CCN(c2ccccc2)CC1)Nc1c(C(=O)C2CC2)oc2ccccc12	0	0	0	0	0	0
CCOC(=O)c1cc2c(ccn2C)n1Cc1ccccc1C	0	0	70	0	0	0
Fc1ccccc1Cc1noc(CN2CCN(C/C=C/c3ccccc3)CC2)n1	0	0	0	67	0	85
CCC(C)NC(=S)Nc1ccc2nc(N3CCOCC3)cc(C)c2c1 (configuration not stated)	0	-	-	0	0	-
COc1ccc(OC)c(S(=O)(=O)Oc2ccc(N)c3ccccc23)c1	0	-	-	0	0	-
COc1ccc(NS(=O)(=O)c2ccc(Cl)c(NC(=O)c3cccnc3Cl)c2)cc1	0	0	0	0	0	-
CCOc1ccc(S(=O)(=O)N(C)c2ccc(OCC(=O)Nc3nc4ccccc4s3)cc2)cc1	0	0	81	0	0	0
COc1ccccc1-n1nnnc1SC(C)C(=O)NC1CCCC1 (configuration not stated)	0	-	-	0	0	-
O=C(CSc1ccc(S(=O)(=O)N2CCOCC2)cn1)Nc1ccc(F)c(F)c1	0	-	-	-	0	-
c1csc(CNc2nc(-c3cccs3)nc3ccccc23)c1	0	0	0	0	0	83
CC(=O)Nc1ccc(/C(C)=N/Nc2nc(Nc3cccc4ccccc34)nc(N3CCOCC3)n2)cc1	0	0	0	0	0	58
CCOC(=O)c1c(-c2ccccc2)oc2ccc(O)c(CN(C)C)c12	0	0	0	0	0	100
CCCOc1ccccc1C1C(C(=O)OC)=CN(C(C)C)C=C1C(=O)OC	0	0	0	0	0	100
COc1ccccc1C(=O)NC(C)c1ccc(-n2ccnc2)cc1 (configuration not stated)	0	-	-	0	0	-
COc1ccc(-c2csc(NC(=O)C3CCCCN3S(=O)(=O)c3ccccc3)n2)cc1 (configuration not stated)	0	0	0	0	0	70
CCOc1cc(/C=N/NC(=O)c2ccncc2)ccc1OC(=O)c1ccc([N+](=O)[O-])cc1	0	0	81.3	0	0	0
CC1CCN(CCCNC(=O)c2cc3c(Cl)nc4ccccc4c3s2)CC1	0	0	0	56	0	100
O=C1CCc2cc(S(=O)(=O)N3CCN(c4cccc(C(F)(F)F)c4)CC3)ccc2N1	0	0	87.3	0	0	0
O=C(COC(=O)c1cc(Br)ccc1Cl)NC1CCCC1	0	0	0	0	0	0
Cc1ccc(S(=O)(=O)NCCC(=O)N2CCC(Cc3ccccc3)CC2)cc1	0	-	-	0	0	-
CCN(CC)c1nc(C(F)(F)F)nc2c1nnn2Cc1ccccc1	0	-	-	0	0	-
COc1ccc(Cl)cc1NC(=O)CN(C)C(=O)/C=C/c1ccco1	0	-	-	-	0	-
CCN(CC)Cc1nc2c(c(=O)[nH]1)C1(CCCC1)Cc1ccccc1-2	0	0	84	0	0	0
NC(=O)CC(NC(=O)Cc1cccc2ccccc12)c1ccc(N2CCCCCCC2)c([N+](=O)[O-])c1 (configuration not stated)	0	-	-	0	0	-
CCOc1ccc(/C=N/Nc2cc(=O)n(C)c(=O)n2C)cc1	0	0	0	0	0	70.8
SMILES	UPR XBP1 act	Dynein transport	CHOP inh	T cruzi repl	UPR CHOP act	L major viab
O=C(O[C@@H]1OC2COC(=O)c3cc(O)c(O)c(O)c3-c3c(cc(O)c(O)c3O)C(=O)O[C@@H]([C@H]1O)[C@@H]2O)c1cc(O)c(O)c(O)c1	-	0	0	0	-	0
COc1ccccc1Nc1ncnc2c1c(C)c(C)n2CCCN(C)C	0	-	-	58	0	-
COc1ccc(C2CC(c3cccs3)=NN2S(C)(=O)=O)cc1 (configuration not stated)	0	0	0	0	0	-
CC1(C)[C@H]2CC=C(CN3CCC(N4CCC(C(=O)N5CCCC5)CC4)CC3)[C@@H]1C2	0	0	0	0	0	89.3
COc1ccc(F)cc1C(=O)C1CCCN(C(=O)c2ccccc2N(C)C)C1 (configuration not stated)	0	-	-	0	0	-
Cc1c(CN(C)C)c2c(n1Cc1ccccc1)C(=O)c1ccc(Br)cc1-2	0	0	0	0	0	0
Fc1ccc(-c2csc3ncnc(Cl)c23)cc1	0	0	0	0	0	0
CCC(C)(C(=O)Nc1ccc(OC)cc1)N(C)C(=O)Cn1nnnc1N (configuration not stated)	0	-	-	0	0	-

Compound activity: PubChem, several laboratories
